# Measurements published in article PMC4212002 (Molecular Pharmaceutics, 2014).
# Positions of bridges follow the written chain, without caps; N, C: chain ends. Residues, ends and D or L forms follow the SMILES beside them.
# Key:
# [1] = In vitro stability in PBS buffer; type: physicochemical; settings: 0.01 M PBS pH 7.4, 1 h, room temperature, 3.7–5.55 MBq, radio-HPLC
# Summary of the method: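 The radiotracer was reconstituted in PBS and sterile-filtered (0.22 μm) before incubation. After incubation, samples were analysed by radio-HPLC. Percent intact peptide was obtained by quantifying the peaks for intact peptide and for degradation products.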
# U87MG cells = assay: U87MG cell uptake assay; type: cell-based, human; settings: for cell uptake (% of added radioactivity): 37 kBq/well, mean ± SD, triplicate
# Summary of the method: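 U87MG cells were grown in high-glucose DMEM with 10% FBS and 1% pen-strep (37 °C, 5% CO2) and trypsinised at 70–80% confluence. Cells (1 × 10^5/well) attached overnight and were PBS-washed, then exposed to 37 kBq radiotracer per well in medium ± 2 μg/well c(RGDyK) at 37 or 4 °C for 15–120 min. Cells were washed, lysed in 1.0 M NaOH and γ-counted as % added activity. Two experiments, triplicate wells.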
# [2] = Small animal PET imaging quantification; type: in vivo, mouse; settings: mouse, tumor, iv, 3.7 MBq, total radioactivity
# Summary of the method: (§1)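 Female nude mice carried s.c. U87MG shoulder xenografts of 0.5–1 cm, n = 4 per group. About 3.7 MBq (100 μCi) of radiotracer was given via tail vein, with or without ~330 μg c(RGDyK) coinjected. Mice were scanned on a small-animal PET at 0.5, 1 and 2 h p.i. under isoflurane (5% induction, 2% maintenance in 100% O2). Images were reconstructed by OSEM 2D and regional uptake quantified as %ID/g.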
# U87MG tumor-bearing mice [3] = assay: Small animal PET imaging quantification; type: in vivo, mouse; settings: U87MG xenograft mice, within 2 h p.i.
# Summary of the method: as §1
# Biodistribution study = type: in vivo, mouse; settings: nude, mouse, iv, total radioactivity
# Summary of the method: (§2)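 Female athymic nude mice bore s.c. right-shoulder xenografts (~1 × 10^7 U87MG cells in 100 μL PBS, grown 2–3 weeks to 0.5–1 cm). The radiofluorinated peptide (1.85–3.7 MBq) was given via tail vein; mice were killed 0.5–2.5 h p.i. Tissues were weighed and γ-counted and expressed as %ID/g, n = 4 per group. A blocking group was coinjected with 330 μg c(RGDyK) and examined at 2.5 h.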
# U87MG tumor-bearing mice [4] = assay: Biodistribution study; type: in vivo, mouse; settings: U87MG xenograft nude mice, i.v., 2.5 h p.i., mean ± SD n = 4
# Summary of the method: as §2
# [5] = system: integrin αvβ3 (U87MG cells); settings: read-out: U87MG IC50; binding to U87MG cells; ref 22 and 23; cited from earlier work
# integrin αvβ3 = integrin αvβ3 (Homo sapiens, UniProt P05106+P06756); settings: cited from earlier work
# Sequence of integrin αvβ3 (P06756 31-889): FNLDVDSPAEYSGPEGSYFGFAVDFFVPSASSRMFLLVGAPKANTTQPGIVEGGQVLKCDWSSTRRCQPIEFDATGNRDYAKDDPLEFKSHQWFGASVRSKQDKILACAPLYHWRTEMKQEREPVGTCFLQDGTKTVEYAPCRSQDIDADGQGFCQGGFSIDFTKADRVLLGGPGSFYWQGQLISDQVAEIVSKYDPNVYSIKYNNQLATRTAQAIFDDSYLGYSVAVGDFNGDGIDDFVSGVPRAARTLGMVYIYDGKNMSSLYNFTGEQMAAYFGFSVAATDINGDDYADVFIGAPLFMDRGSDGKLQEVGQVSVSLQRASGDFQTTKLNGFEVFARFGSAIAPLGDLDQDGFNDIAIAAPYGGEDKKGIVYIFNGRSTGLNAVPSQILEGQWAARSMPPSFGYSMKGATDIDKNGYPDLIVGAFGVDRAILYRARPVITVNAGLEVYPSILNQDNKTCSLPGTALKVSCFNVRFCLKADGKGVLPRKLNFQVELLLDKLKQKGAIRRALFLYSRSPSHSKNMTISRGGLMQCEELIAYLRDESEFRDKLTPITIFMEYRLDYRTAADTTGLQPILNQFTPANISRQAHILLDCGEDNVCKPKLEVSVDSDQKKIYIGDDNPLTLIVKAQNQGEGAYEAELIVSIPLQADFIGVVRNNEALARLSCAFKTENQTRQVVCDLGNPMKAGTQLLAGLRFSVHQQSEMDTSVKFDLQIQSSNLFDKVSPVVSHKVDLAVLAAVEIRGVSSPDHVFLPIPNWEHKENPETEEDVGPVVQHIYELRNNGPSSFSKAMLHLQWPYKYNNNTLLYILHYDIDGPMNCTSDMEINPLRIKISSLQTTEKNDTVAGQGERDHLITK
# Sequence of integrin αvβ3 (P06756 891-992): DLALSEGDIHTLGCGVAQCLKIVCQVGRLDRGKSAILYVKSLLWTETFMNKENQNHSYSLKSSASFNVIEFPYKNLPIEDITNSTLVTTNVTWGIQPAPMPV
# Sequence of integrin αvβ3 (P05106 27-718): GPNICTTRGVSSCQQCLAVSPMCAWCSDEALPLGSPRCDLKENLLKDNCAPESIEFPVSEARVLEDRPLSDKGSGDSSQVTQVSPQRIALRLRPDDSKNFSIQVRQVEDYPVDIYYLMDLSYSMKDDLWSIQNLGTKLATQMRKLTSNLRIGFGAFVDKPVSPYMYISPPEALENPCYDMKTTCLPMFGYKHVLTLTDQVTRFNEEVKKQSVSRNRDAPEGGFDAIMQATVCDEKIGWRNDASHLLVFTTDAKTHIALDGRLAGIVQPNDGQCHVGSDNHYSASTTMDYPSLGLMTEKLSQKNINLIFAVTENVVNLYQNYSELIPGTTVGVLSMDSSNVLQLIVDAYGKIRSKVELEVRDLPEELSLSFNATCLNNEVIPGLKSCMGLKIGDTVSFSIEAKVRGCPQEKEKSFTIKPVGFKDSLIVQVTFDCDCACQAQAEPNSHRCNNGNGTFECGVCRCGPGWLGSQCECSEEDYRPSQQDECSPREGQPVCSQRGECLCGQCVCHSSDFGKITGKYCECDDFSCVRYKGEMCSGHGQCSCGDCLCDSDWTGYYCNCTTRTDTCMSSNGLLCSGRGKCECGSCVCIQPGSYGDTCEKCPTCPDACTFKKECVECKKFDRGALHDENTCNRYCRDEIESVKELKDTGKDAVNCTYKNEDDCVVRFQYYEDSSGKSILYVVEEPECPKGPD
# integrin αvβ5 = settings: cited from earlier work
# integrin α5β1 = settings: cited from earlier work
# integrin αiibβ3 = settings: cited from earlier work
smiles,measurement,setting,value
CSCC[C@@H]1NC(=O)[C@H](CC(=O)O)NC(=O)CNC(=O)[C@H](CCCNC(=N)N)NC(=O)[C@H](C)NC(=O)[C@H](CCC(=O)O)NC(=O)[C@H](CCCNC(=N)N)NC(=O)[C@@H]2CSSC[C@@H]3NC(=O)[C@H](CO)NC(=O)[C@H]([C@@H](C)O)NC(=O)[C@@H]4CCCN4C(=O)[C@H](C)NC(=O)[C@H](Cc4c[nH]c5ccccc45)NC(=O)[C@H](CC(=O)O)NC(=O)CNC(=O)[C@H](CCCNC(=N)N)NC(=O)CNC(=O)[C@H](CCC(N)=O)NC(=O)[C@@H]4CCCN4C(=O)[C@@H](NC(=O)CNC(=O)C(C)F)CSSC[C@H](NC(=O)CNC(=O)[C@H](C)NC(=O)[C@H](CC(C)C)NC(=O)[C@H](CSSC[C@@H](C(=O)NCC(N)=O)NC(=O)[C@H]([C@@H](C)O)NC(=O)[C@H](CCCNC(=N)N)NC(=O)[C@@H]4CCCN4C1=O)NC(=O)[C@H](CC(=O)O)NC(=O)[C@H](CO)NC(=O)[C@H](CC(=O)O)NC(=O)[C@H](CCC(N)=O)NC(=O)[C@H](CO)NC3=O)C(=O)N[C@@H](C(C)C)C(=O)N2 (stereo partly shown) [^18F-FP–3-4A],intact probe after incubation in PBS,[1],completely intact
same,accumulation in cells at 37 °C compared to 4 °C,U87MG cells,2–3 fold
same,inhibition of cell uptake by excess c(RGDyK),"U87MG cells; 4 °C, 1 h, 2 μg/well c(RGDyK)",31.82%
same,cell uptake (% of added radioactivity),"U87MG cells; 4 °C, 15 min",0.32 ± 0.02%
same,cell uptake (% of added radioactivity),"U87MG cells; 4 °C, 30 min",0.41 ± 0.11%
same,cell uptake (% of added radioactivity),"U87MG cells; 4 °C, 60 min",0.44 ± 0.05%
same,cell uptake (% of added radioactivity),"U87MG cells; 4 °C, 120 min",0.51 ± 0.04%
same,cell uptake (% of added radioactivity),"U87MG cells; 37 °C, 15 min",0.71 ± 0.07%
same,cell uptake (% of added radioactivity),"U87MG cells; 37 °C, 30 min",0.90 ± 0.04%
same,cell uptake (% of added radioactivity),"U87MG cells; 37 °C, 60 min",1.44 ± 0.04%
same,cell uptake (% of added radioactivity),"U87MG cells; 37 °C, 120 min",1.50 ± 0.07%
same,tissue uptake at 0.5 h,[2],3.87 ± 0.66 %ID/g
same,in vivo defluorination (bone uptake on PET),U87MG tumor-bearing mice [3],no observable defluorination
same,tissue to tissue ratio at 0.5 h,Biodistribution study; tumor and blood,5.94 ± 0.94
same,tissue to tissue ratio at 1 h,Biodistribution study; tumor and blood,4.39 ± 0.82
same,tissue to tissue ratio at 2.5 h,Biodistribution study; tumor and blood,3.12 ± 0.55
same,tissue to tissue ratio at 0.5 h,Biodistribution study; tumor and kidney,0.57 ± 0.19
same,tissue to tissue ratio at 1 h,Biodistribution study; tumor and kidney,0.6 ± 0.12
same,tissue to tissue ratio at 2.5 h,Biodistribution study; tumor and kidney,0.72 ± 0.15
same,tissue to tissue ratio at 0.5 h,Biodistribution study; tumor and liver,5.55 ± 0.63
same,tissue to tissue ratio at 1 h,Biodistribution study; tumor and liver,5.69 ± 0.88
same,tissue to tissue ratio at 2.5 h,Biodistribution study; tumor and liver,3.15 ± 0.74
same,tissue to tissue ratio at 0.5 h,Biodistribution study; tumor and lung,2.22 ± 0.45
same,tissue to tissue ratio at 1 h,Biodistribution study; tumor and lung,1.44 ± 0.31
same,tissue to tissue ratio at 2.5 h,Biodistribution study; tumor and lung,1.64 ± 0.01
same,tissue to tissue ratio at 0.5 h,Biodistribution study; tumor and muscle,10.8 ± 1.52
same,tissue to tissue ratio at 1 h,Biodistribution study; tumor and muscle,10.1 ± 1.22
same,tissue to tissue ratio at 2.5 h,Biodistribution study; tumor and muscle,3.47 ± 0.07
same,tissue to tissue ratio at 0.5 h,Biodistribution study; tumor and pancreas,12 ± 1.94
same,tissue to tissue ratio at 1 h,Biodistribution study; tumor and pancreas,6.06 ± 0.54
same,tissue to tissue ratio at 2.5 h,Biodistribution study; tumor and pancreas,3.96 ± 1.24
same,tissue to tissue ratio at 0.5 h,Biodistribution study; tumor and spleen,4.28 ± 0.4
same,tissue to tissue ratio at 1 h,Biodistribution study; tumor and spleen,2.63 ± 0.32
same,tissue to tissue ratio at 2.5 h,Biodistribution study; tumor and spleen,1.83 ± 0.16
same,liver uptake,U87MG tumor-bearing mice [4],0.29 % ID/g
"CSCC[C@@H]1NC(=O)[C@H](CC(=O)O)NC(=O)CNC(=O)[C@H](CCCNC(=N)N)NC(=O)[C@H](C)NC(=O)[C@H](CCC(=O)O)NC(=O)[C@H](CCCNC(=N)N)NC(=O)[C@@H]2CSSC[C@@H]3NC(=O)[C@H](CO)NC(=O)[C@H]([C@@H](C)O)NC(=O)[C@@H]4CCCN4C(=O)[C@H](C)NC(=O)[C@H](Cc4c[nH]c5ccccc45)NC(=O)[C@H](CC(=O)O)NC(=O)CNC(=O)[C@H](CCCNC(=N)N)NC(=O)CNC(=O)[C@H](CCC(N)=O)NC(=O)[C@@H]4CCCN4C(=O)[C@@H](NC(=O)CN)CSSC[C@H](NC(=O)CNC(=O)[C@H](C)NC(=O)[C@H](CC(C)C)NC(=O)[C@H](CSSC[C@@H](C(=O)NCC(N)=O)NC(=O)[C@H]([C@@H](C)O)NC(=O)[C@H](CCCNC(=N)N)NC(=O)[C@@H]4CCCN4C1=O)NC(=O)[C@H](CC(=O)O)NC(=O)[C@H](CO)NC(=O)[C@H](CC(=O)O)NC(=O)[C@H](CCC(N)=O)NC(=O)[C@H](CO)NC3=O)C(=O)N[C@@H](C(C)C)C(=O)N2 [3-4A] (H-GCPQGRGDWAPTSCSQDSDCLAGCVCREARGDMPRTCG-NH2; disulfide 2-24, 14-26, 20-37; C-terminus assumed)",IC50,[5],5 ± 2 nM
same,binding affinity to integrin αvβ3,integrin αvβ3,high binding affinity
same,binding affinity to integrin αvβ5,integrin αvβ5,high binding affinity
same,binding affinity for integrin α5β1,integrin α5β1,lower affinity
same,binding affinity for integrin αiibβ3,integrin αiibβ3,lower affinity
